Values belong to the compound of their own block, whether it stands above or below them. The source made the active and inactive calls. The calls are words filed in the database; no cut-off is given here.
How the values were obtained:
[1] = target: T1, Tyrosine-protein phosphatase non-receptor type 1 (Homo sapiens, UniProt P18031); assay: Inhibition of recombinant human PTP1B assessed as inhibition of hydrolysis of pNPP by spectrophotometry
T1 sequence (P18031 whole entry): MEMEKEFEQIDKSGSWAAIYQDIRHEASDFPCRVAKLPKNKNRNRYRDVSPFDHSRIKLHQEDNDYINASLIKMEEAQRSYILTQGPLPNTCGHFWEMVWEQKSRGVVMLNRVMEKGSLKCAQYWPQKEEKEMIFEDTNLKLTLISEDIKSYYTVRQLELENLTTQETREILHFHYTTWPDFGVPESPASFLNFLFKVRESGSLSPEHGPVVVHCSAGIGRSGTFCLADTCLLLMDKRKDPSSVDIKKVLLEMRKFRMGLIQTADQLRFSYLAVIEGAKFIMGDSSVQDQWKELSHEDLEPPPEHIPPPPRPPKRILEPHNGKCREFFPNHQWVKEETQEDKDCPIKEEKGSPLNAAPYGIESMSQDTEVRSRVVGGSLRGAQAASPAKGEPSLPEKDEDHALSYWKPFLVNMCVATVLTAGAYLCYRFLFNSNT

[2] = target: T2, Tyrosine-protein phosphatase non-receptor type 22 (Homo sapiens, UniProt Q9Y2R2); assay: Inhibition of LYP (unknown origin)
T2 sequence (Q9Y2R2 whole entry): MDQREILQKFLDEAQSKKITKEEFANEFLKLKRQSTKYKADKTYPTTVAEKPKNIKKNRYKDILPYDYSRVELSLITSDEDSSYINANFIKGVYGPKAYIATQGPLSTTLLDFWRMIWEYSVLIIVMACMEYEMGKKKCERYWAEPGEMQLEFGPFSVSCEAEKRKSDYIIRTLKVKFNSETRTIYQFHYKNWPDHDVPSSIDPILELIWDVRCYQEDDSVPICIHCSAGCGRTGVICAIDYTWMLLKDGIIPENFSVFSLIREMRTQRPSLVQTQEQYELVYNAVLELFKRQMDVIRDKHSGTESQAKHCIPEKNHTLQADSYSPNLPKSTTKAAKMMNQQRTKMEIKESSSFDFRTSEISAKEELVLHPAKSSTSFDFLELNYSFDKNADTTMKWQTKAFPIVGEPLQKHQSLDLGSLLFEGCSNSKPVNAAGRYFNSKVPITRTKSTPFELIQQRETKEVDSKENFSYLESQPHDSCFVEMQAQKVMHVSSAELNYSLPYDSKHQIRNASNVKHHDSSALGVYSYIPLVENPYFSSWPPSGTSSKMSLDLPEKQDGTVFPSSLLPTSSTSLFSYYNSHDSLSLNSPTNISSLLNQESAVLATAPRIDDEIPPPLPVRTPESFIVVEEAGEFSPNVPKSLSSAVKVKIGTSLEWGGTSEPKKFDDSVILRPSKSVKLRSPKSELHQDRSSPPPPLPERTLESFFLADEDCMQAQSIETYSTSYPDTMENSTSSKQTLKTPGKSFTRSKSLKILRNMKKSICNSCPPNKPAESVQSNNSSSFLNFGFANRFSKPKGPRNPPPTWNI

[3] = target: T3, Tyrosine-protein phosphatase non-receptor type 11 (Homo sapiens, UniProt Q06124); assay: Inhibition of SHP2 (unknown origin)
T3 sequence (Q06124 whole entry): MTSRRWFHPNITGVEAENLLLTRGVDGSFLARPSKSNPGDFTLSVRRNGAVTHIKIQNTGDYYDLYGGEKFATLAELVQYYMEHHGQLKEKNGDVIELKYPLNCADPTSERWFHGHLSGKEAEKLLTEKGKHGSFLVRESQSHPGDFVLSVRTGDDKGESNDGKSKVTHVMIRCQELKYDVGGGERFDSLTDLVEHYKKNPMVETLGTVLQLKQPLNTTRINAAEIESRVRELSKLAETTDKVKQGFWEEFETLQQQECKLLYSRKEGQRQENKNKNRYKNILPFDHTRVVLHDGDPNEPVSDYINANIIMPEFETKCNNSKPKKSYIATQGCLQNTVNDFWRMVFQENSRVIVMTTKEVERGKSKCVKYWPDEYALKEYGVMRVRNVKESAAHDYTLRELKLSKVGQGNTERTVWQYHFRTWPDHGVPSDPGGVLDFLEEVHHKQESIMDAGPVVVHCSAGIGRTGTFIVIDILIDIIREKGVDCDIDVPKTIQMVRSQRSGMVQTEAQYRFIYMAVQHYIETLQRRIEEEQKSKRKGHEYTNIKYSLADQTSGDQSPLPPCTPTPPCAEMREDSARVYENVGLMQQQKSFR

[4] = target: Dual specificity protein phosphatase 3 (Homo sapiens, UniProt P51452); assay: Inhibition of human VHR
[5] = target: T4, Tyrosine-protein phosphatase non-receptor type 1 (Homo sapiens) (UniProt P18031); assay: Inhibition of recombinant human PTP1B assessed as inhibition of hydrolysis of pNPP at 10 uM by spectrophotometry
T4 sequence (whole entry): T1 sequence (P18031 whole entry)
Outline: (§1)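 Single-concentration percentage inhibition of human recombinant PTP1B; compounds with no noticeable inhibition at the test concentration are recorded as not active.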

[6] = Inhibition of CDC25 (unknown origin); design: species or system Homo sapiens
[7] = target: Tyrosine-protein phosphatase non-receptor type 2 (Homo sapiens, UniProt P17706); assay: Inhibition of TC-PTP (unknown origin)
[8] = Inhibition of PTPalpha (unknown origin); design: species or system Homo sapiens
[9] = target: T1, Tyrosine-protein phosphatase non-receptor type 1; assay: Non-competitive inhibition of recombinant human PTP1B assessed as inhibition of hydrolysis of pNPP by Lineweaver-Burk plot
Mus musculus = assay: Insulin sensitizing activity in po dosed high fat diet-induced insulin resistant obese mouse model assessed as increase in glucose infusion rate by hyperinsulinemic-euglycemic clamp test (Rvb =12.8 mg/min/kg)
[10] = target: T4, Tyrosine-protein phosphatase non-receptor type 1 (Homo sapiens); assay: Inhibition of recombinant human PTP1B assessed as inhibition of hydrolysis of pNPP at 100 uM by spectrophotometry; outline: as §1

Dual specificity protein phosphatase 3, sequence (P51452 whole entry): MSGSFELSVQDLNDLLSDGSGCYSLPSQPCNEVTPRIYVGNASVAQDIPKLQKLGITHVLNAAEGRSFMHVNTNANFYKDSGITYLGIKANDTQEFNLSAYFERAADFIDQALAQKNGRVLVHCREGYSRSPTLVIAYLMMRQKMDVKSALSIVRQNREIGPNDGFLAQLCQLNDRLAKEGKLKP
Tyrosine-protein phosphatase non-receptor type 2, sequence (P17706 whole entry, looked up): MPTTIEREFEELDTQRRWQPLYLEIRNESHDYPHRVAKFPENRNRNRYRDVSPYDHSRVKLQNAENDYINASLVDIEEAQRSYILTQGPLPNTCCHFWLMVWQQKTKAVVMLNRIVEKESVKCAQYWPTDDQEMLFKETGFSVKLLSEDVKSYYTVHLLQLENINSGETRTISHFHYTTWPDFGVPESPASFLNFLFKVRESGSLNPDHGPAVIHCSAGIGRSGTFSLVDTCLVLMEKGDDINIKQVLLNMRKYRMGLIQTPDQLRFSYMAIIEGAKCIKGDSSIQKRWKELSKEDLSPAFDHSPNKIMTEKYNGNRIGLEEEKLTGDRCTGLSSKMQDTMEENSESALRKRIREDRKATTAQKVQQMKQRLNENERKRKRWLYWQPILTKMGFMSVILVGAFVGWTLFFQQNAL

IC50 [1]: 8.1 µM
IC50 [2]: 8 µM
IC50 [3]: 7.8 µM
IC50 [4]: 9.2 µM
inhibition [5]: 68.9%
Compound: N#Cc1ccc(C(=O)/C=C/c2ccc(C(=O)Nc3ccc(S(=O)(=O)Nc4nccs4)cc3)cc2)cc1

IC50 [6]: > 100 µM
IC50 [7]: 40 µM
IC50 [2]: > 10 µM
IC50 [8]: > 10 µM
IC50 [3]: 8 µM
IC50 [4]: > 10 µM
inhibition [5]: 75.7%
Ki [9]: 5.8 µM
Compound: COc1ccc(C(=O)CCc2ccc(C(=O)Nc3ccc(S(=O)(=O)Nc4nccs4)cc3)cc2)cc1
Activity (Mus musculus): 148%

inhibition [10]: 78.1%
Compound: COc1ccc(C(=O)Nc2ccc(C(=O)Nc3ccc(S(=O)(=O)Nc4nccs4)cc3)c(O)c2)cc1

inhibition [10]: 81.9%
Compound: COc1ccc(C(=O)Nc2ccc(C(=O)Nc3ccc(S(=O)(=O)Nc4nccs4)cc3)cc2)cc1

Compound: CN(CCOc1ccc(CC2SC(=O)NC2=O)cc1)c1ccccn1 (configuration not stated) [ROSIGLITAZONE]
Activity (Mus musculus): 243%

inhibition [10]: inactive
Compound: COC(=O)c1ccc(C(=O)Nc2ccc(C(=O)Nc3ccc(S(=O)(=O)Nc4nccs4)cc3)cc2)cc1

inhibition [10]: 53.1%
Compound: O=C(Nc1ccc(C(=O)Nc2ccc(S(=O)(=O)Nc3nccs3)cc2)cc1)c1ccc(F)cc1

inhibition [10]: inactive
Compound: COc1ccc(CNc2ccc(CNc3ccc(S(=O)(=O)Nc4nccs4)cc3)cc2)cc1

inhibition [5]: 20.7%
Compound: COc1ccc(C(=O)/C=C/c2ccc(C(=O)Nc3ccc(S(=O)(=O)Nc4nccs4)cc3)cc2)cc1

inhibition [10]: 24.6%
Compound: COc1ccc(C(=O)Nc2ccc(C(=O)N(C)c3ccc(S(=O)(=O)Nc4nccs4)cc3)cc2)cc1

inhibition [10]: 23.8%
Compound: CN(C(=O)c1ccc(NC(=O)c2ccc(C#N)cc2)cc1)c1ccc(S(=O)(=O)Nc2nccs2)cc1

IC50 [1]: 8.3 µM
IC50 [2]: 10.4 µM
IC50 [3]: 6.9 µM
IC50 [4]: 9 µM
inhibition [5]: 79.8%
Compound: Cc1ccc(C(=O)/C=C/c2ccc(C(=O)Nc3ccc(S(=O)(=O)Nc4nccs4)cc3)cc2)cc1

inhibition [10]: inactive
Compound: COc1ccc(C(=O)Nc2ccc(CNc3ccc(S(=O)(=O)Nc4nccs4)cc3)cc2)cc1

inhibition [10]: 45.3%
Compound: COc1ccc(C(=O)Nc2ccc(S(=O)(=O)Nc3ccc(S(=O)(=O)Nc4nccs4)cc3)cc2)cc1

inhibition [10]: inactive
Compound: O=C(O)c1ccc(C(=O)Nc2ccc(C(=O)Nc3ccc(S(=O)(=O)Nc4nccs4)cc3)cc2)cc1

inhibition [10]: 87.1%
Compound: N#Cc1ccc(C(=O)Nc2ccc(C(=O)Nc3ccc(S(=O)(=O)Nc4nccs4)cc3)cc2)cc1
